# FLuc act counter – affects firefly luciferase, flagging false hits in luciferase stimulation screens. 200,000 tested, under 10 active. AID 1027. P08659. activation factor at 10 µM. ATPlite luciferase biochemical, luminescence, 10 min; 0 = ATP-free wells, 1 = DMSO control;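 active = luciferase activation factor, scaled between plate controls, of at least 2 with compound at 10 µM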
# Target sequence (P08659 whole entry, looked up): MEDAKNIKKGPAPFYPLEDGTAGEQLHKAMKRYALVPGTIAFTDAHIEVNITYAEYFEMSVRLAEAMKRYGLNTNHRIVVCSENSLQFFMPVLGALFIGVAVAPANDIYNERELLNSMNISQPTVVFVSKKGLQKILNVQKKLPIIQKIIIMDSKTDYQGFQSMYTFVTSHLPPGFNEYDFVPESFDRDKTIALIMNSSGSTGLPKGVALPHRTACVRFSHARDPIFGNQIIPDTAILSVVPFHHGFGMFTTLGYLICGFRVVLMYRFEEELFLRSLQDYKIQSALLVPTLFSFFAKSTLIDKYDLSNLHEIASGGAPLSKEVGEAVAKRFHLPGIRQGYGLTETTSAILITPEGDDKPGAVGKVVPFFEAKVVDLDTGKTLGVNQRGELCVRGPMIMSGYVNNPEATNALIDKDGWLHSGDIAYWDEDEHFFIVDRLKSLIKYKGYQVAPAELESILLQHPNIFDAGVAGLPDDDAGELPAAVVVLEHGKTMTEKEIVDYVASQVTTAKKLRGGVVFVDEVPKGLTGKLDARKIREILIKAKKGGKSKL
#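 System: luciferase plus luciferin reagent, cell-free; medium: PBS as buffer for the ATP substrate; dosing: test compounds dosed from 2 mM stocks in 100% DMSO; timing: 10 min post-reagent at room temperature; measured by: luminescence measurement of luciferase light output; evaluation: luciferase activation, seen as luminescence increase over controls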
# PPC-1+TRAIL kill – compounds killing PPC-1 cancer cells with TRAIL present (potentiator screen, no TRAIL-free arm) | PPC-1 cells + TRAIL, ATPLite viability luminescence | cell killing (% activity), % at 4 µM or 5 µM | actives 0.41% (n = 220,000);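 active = cell killing above 50% in the first pass at 4 µM, then a duplicate retest at 5 µM averaging 50% or more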
# APP 5'UTR act – activates APP 5'UTR luciferase reporter. activation, % at 2 µM. SH-SY5Y APP 5'UTR luciferase reporter, luminescence; zero percent = DMSO vehicle wells. actives 1% (n = 190,000);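 active = activation above a set limit, based on mean plus 3 SD of controls, cut at about 140% in these data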
# C8 TRAIL sens – caspase-8 TRAIL sensitization; NB7+C8 cells + TRAIL, ATPlite viability luminescence; inhibition (viability loss, TRAIL sensitization), % at 10 µM; actives 1% (n = 360,000);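 active = compounds causing at least 50% loss of cell viability in the single-dose screen, relative to plate controls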
# FLuc inhib CS – inhibits firefly luciferase, flagging false hits in luciferase inhibition screens; inhibition, % at 10 µM; P08659; actives 1.5% (n = 200,000); ATPLite firefly luciferase biochemical luminescence, 10 min;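 active = inhibition above about 50% when tested at 10 µM, limit read from the data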
# NF-kB neuron act – compounds increasing NF-kB expression in human neuronal cells; NF-kB reporter expression; stronger effect = higher value; fold change at 12.5 µM; actives 1.6% (n = 190,000); AID 1239; in the data active = fold change above about 3.3
# Hits are given with their value; 0 = inactive; - = no result shown. In the library only some 2.2% were active in any assay of this set; here they are far more common.
SMILES,FLuc act counter,PPC-1+TRAIL kill,APP 5'UTR act,C8 TRAIL sens,FLuc inhib CS,NF-kB neuron act
COc1ccc(-[n+]2c(C)cc(/C=C3\Sc4ccccc4N3C)cc2C)cc1,0,0,0,0,0,5.4
COc1ccc(C=C2C=C(C(C)(C)C)C(=O)C(C(C)(C)C)=C2)cc1OC,-,-,-,87,-,-
Oc1ccc(CN2CCc3ccccc3C2)c2cccnc12,0,0,0,0,0,5.2
Cc1ccccc1NC(=O)/C=C/c1cccs1,0,0,0,0,0,-
O=[N+]([O-])c1ccc(C2Oc3ccccc3C3CC(c4ccccc4)=NN32)s1 (centres undefined),0,0,0,-,0,8.8
CSCCC(C(=O)Nc1c(C)cccc1C)n1c(-c2cc(C)cs2)nc2ccccc21 (centres undefined),-,-,-,0,-,-
Cc1cccc(NC(=O)/C=C/c2ccc(Cl)cc2)n1,0,0,182,69,83,0
O=C(CC1Nc2ccccc2NC1=O)c1ccccc1 (centres undefined),0,0,0,-,54.3,0
COc1ccccc1-c1cc(C(=O)NC2CCN(C)CC2)c2ccc(Cl)c(C)c2n1,-,-,-,70,-,-
CCCS/C(N)=N/N=C/c1cc(C)ccc1O,0,0,150,0,0,11
Cc1cccc(C(=O)O/N=C(\N)c2ccccn2)c1,-,-,-,87,-,-
Brc1ccc(-c2nnc3sc(CN4CCc5ccccc5C4)cn23)cc1,-,-,-,0,-,-
O=C(Nc1ccccc1NC(=O)c1csnn1)c1csnn1,0,0,0,0,0,0
CC(C)COCc1ccc(O)c2ncccc12,0,0,0,52,0,0
COc1ccc(C2C(C#N)=C(N)Oc3cc(N)ccc32)cc1 (centres undefined),-,-,-,0,-,-
O=C(/C=C/c1cccs1)Nc1cccc(NC(=O)/C=C/c2cccs2)n1,0,0,0,73,60,0
Oc1ccc2c(c1)oc1cc(O)ccc12,0,0,0,0,0,7
O=C(O)c1ccc(-c2nc(-c3ccc(Cl)cc3)cs2)cc1,0,0,241,0,0,6.3
CC(C)NC(=O)Nc1ccc2c(c1)C(=O)N([C@@H](C)CO)C[C@H](C)[C@H](CN(C)S(=O)(=O)c1ccccc1)OCCCC[C@H](C)O2,-,-,-,0,-,-
Cc1ccc2cc(CCNC(=O)c3ccco3)c(=O)[nH]c2c1,0,0,0,0,0,0
CCCCCCCC(=O)OCC(O)CO (centres undefined),0,0,0,0,0,0
CCOC(=O)c1ccc(NC(=O)c2nc[nH]c2C(=O)N[C@H](C)CO)cc1,-,-,-,0,-,-
Cc1cc(N2CCOCC2)ccc1/C=C1/SC(=O)NC1=O,0,0,0,0,0,5.3
CC(C)(C)c1ccc2c(c1)OC(C(=O)N/N=C\c1ccc[nH]1)CO2 (centres undefined),-,-,-,61,-,-
OCCOCCNc1ncnc2c1cnn2-c1ccccc1,0,-,0,0,0,0
SMILES,FLuc act counter,PPC-1+TRAIL kill,APP 5'UTR act,C8 TRAIL sens,FLuc inhib CS,NF-kB neuron act
OCc1cn(-c2ccccc2)nc1-c1ccc(-c2nn(-c3ccccc3)cc2CO)cc1,0,0,0,0,0,0
O=[N+]([O-])c1cc(S(=O)(=O)C(F)(F)F)ccc1Sc1nc2ccccc2[nH]1,0,0,0,86,0,0
COCCNC(=O)C1(C)CCCN(C(=O)c2cc(F)cc(F)c2)C1 (centres undefined),-,-,-,0,-,-
O=C(N/C(=C/c1ccc(Cl)cc1)c1nc2ccccc2[nH]1)c1ccco1,0,0,0,0,0,0
O=C(Nc1ccc(NC(=O)C2CC2)nc1)c1cnccn1,0,0,0,0,0,0
Cc1ccccc1-c1nnc(SCC(=O)Nc2cccnc2Cl)o1,-,-,-,63.5,-,-
Cc1cccc(C(=O)NNC(=O)Nc2ccccc2)c1,0,0,0,0,0,0
O=C(NCc1ccncc1)C1Cc2c(-c3ccccc3Oc3ccccc3)ccnc2O1 (centres undefined),-,-,-,0,-,-
CCN1C(=O)[C@H]2[C@@H](c3ccc(OC)cc3)N[C@]3(CCCN(CC4CCCCC4)C3=O)[C@H]2C1=O,-,-,-,0,-,-
Nn1c(-c2cccs2)nc2sc3c(c2c1=O)CCCC3,0,0,156,0,0,3.9
Cc1nc(-c2ccccc2)sc1-c1ccn[nH]1,0,0,164,0,70,0
Cc1ccc2nc(-c3ccc(NC(=S)NC(=O)C(C)C)cc3)sc2c1,0,0,0,0,0,0
CSCCC(C(=O)NC(C)(C)C)n1c(-c2ccc(C)cc2)nc2ccccc21 (centres undefined),-,-,-,0,-,-
Cc1cccc(/C(N)=N/OC(=O)c2cccnc2)c1,0,0,149,0,64,0
COc1ccccc1/C=N/NC(=O)c1csc(C)c1C,0,0,0,0,71,0
Cc1onc(C(=O)N2CCN(Cc3ccccc3)CC2)c1[N+](=O)[O-],0,0,0,0,0,0
CC(=O)Nc1ccc2nc(C3CC3)n(Cc3ccc(Cl)cc3)c(=O)c2c1,0,0,0,0,0,0
COc1ccc(C=Cc2ccc3ccccc3n2)c(OC)c1,-,-,-,70,-,-
C=C1CC2(OC1=O)c1ccccc1CCc1ccccc12,-,-,-,90.6,-,-
O=C(NCc1ccccc1)C(C1CC1)n1c(-c2cccs2)nc2ccccc21 (centres undefined),-,-,-,0,-,-
Cc1ccc(C(=O)c2c(C)oc3c2C(=O)C(=O)c2ccccc2-3)cc1,0,0,0,96.5,0,0
COc1cc2c(cc1OC)C(c1ccc3c(c1)Cc1ccccc1-3)OC(=O)C2 (centres undefined),-,-,-,0,-,-
CN(C)c1ccc(C(=O)n2nnc3ccccc32)cc1,0,0,0,0,81,0
Cc1ccc(C(=O)CCNc2ccc(Br)cc2)o1,0,0,0,0,0,0
O=C(Nc1cnn(C23CC4CC(CC(C4)C2)C3)c1)c1cnn2c(C(F)(F)F)cc(-c3ccco3)nc12,0,0,0,64,0,0
SMILES,FLuc act counter,PPC-1+TRAIL kill,APP 5'UTR act,C8 TRAIL sens,FLuc inhib CS,NF-kB neuron act
Cc1cccc(C(C)C)c1NC(=O)COC(=O)CCC(=O)N(CC(C)C)c1c(N)n(CC(C)C)c(=O)[nH]c1=O,-,-,-,0,-,-
CCn1nc2cc(C(=O)NCCc3cccs3)ccc2c1OC,0,0,0,0,0,4
Cc1cc(OCC(=O)OCC(=O)N2CCCc3ccccc32)ccc1Cl,-,-,-,0,-,-
Cc1ccc(N=Nc2c(N)n(-c3ccccc3)[nH]c2=O)cc1,0,0,0,0,0,4.21
CCC(=O)N1Cc2cc(C(=O)Nc3nccs3)nc(-c3cccc(-c4ccccc4OC)c3)c2[C@@H]1CCO,-,-,-,0,-,-
CC(=O)c1ccc(OCC(=O)OCC(=O)c2ccc(S(=O)(=O)N3CCCCC3)cc2)cc1,-,-,-,0,-,-
O=C(/C=C/c1ccccc1)Nc1cc(NC(=O)/C=C/c2ccccc2)cc(C(=O)O)c1,-,-,-,0,-,-
Cc1ccc(C(=O)CCNc2ccc(F)c(Cl)c2)o1,0,0,0,0,0,5.4
CCOC(=O)[C@@H](NC(=O)CC[C@H]1O[C@@H](n2ccc(=O)[nH]c2=O)[C@H](O)[C@@H]1O)C(C)C,-,-,-,0,-,-
CSc1ccc(CN2CCC(C)(Oc3ccc(C(C)=O)cc3)C2)cc1 (centres undefined),-,-,-,0,-,-
O=C1C=C(Nc2ccccc2O)c2ccccc2C1=O,0,0,0,0,0,0
CCN(CC)C(=O)C1=C(C)N(CCC2=CCCCC2)C(=O)C(CC(=O)NC(c2ccccc2)c2ccccc2)C1 (centres undefined),-,-,-,0,-,-

# Source: PubChem BioAssay (several laboratories)
